Compounds with a hit are over-represented: about 2.4% of the library has one in this group of screens.
EBV gp42 inh – Epstein-Barr virus gp42 inhibitors, primary screen, biochemical, uHTS, fluorescence polarization; actives 0.42% (n = 220,000); inhibition, % (tested at 21.74 µM); Fluorescence polarization binding assay, mP read-out; in the data active = inhibition above about 50%
MEX-5 binding – MEX-5 zinc finger RNA-binding disruptors – biochemical, C. elegans, fluorescence polarization, MLPCN library, primary screen; AID 1832, 2009; MEX-5/FITC-TCR2 RNA binding; stronger effect = lower value; actives 0.38% (n = 300,000); activity score (negative = inhibition of binding), % at 10 µM;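 active = inhibition past about -25% in most replicates, and total fluorescence under double the plate's negative control median, limit read from the data; inconclusive = replicates evenly split on the limit, or fluorescence at least double controls; inactive = too little inhibition in most replicates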;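 note: 0% = DMSO and -100% = 5 µM competing unlabeled TCR2 RNA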
Runt-CBFb FRET – inhibitors of RUNX1 Runt–CBFb binding, primary screen, biochemical, FRET, Cerulean-Runt, Venus-CBFb, uHTS | Runt-related transcription factor 1 (Homo sapiens) + Core-binding factor subunit beta … | Cerulean-Runt/Venus-CBFb FRET ratio 530/480, 1 h | inhibition, % at 20 µM | actives 0.46% (n = 220,000);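 active = inhibition over about 50% at 20 µM in the single-dose screen, limit read from the data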;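 note: 0% = DMSO wells and 100% = excess unlabeled CBFb competitor control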
Target sequence (Q01196 whole entry, looked up): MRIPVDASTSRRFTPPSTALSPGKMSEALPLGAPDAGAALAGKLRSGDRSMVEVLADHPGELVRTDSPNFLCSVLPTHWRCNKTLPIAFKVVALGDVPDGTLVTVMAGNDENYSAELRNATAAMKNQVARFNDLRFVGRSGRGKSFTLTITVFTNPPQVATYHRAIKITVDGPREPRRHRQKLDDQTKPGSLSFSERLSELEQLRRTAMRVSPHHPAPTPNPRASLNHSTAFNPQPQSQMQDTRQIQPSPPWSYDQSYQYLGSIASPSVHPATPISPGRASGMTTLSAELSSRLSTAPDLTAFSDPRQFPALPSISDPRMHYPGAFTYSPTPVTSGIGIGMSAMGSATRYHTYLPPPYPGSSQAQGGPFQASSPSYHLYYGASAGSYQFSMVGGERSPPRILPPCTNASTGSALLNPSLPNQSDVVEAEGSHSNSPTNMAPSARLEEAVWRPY
Target sequence (Q13951 whole entry, looked up): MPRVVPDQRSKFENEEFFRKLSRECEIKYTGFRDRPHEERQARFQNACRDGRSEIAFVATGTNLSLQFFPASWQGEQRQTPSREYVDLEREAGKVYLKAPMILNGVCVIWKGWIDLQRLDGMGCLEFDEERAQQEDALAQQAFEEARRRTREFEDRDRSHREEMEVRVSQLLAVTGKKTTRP
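Buffer or medium: Tris pH 7.5 buffer with BSA. Assay system: Cerulean-labeled Runt domain protein. Amount: each fluorescent fusion protein 100 nM. Read-out basis: loss of energy transfer signal. Incubation: 1 h compound exposure, room temperature. Probe or stimulus: Venus-CBFb binding partner, 100 nM. Detection: FRET, excitation 422 nm, emission at 530 and 480 nm.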
RanGTP-Imp inh – inhibitors of RanGTP-importin-beta interaction, primary screen, biochemical, FRET, CFP-Ran, YFP-importin-beta, homogeneous | cell-free CFP-Ran/YFP-importin-beta FRET ratio | Ran GTPase (GTP-bound) - importin-beta complex | actives 1.1% (n = 300,000) | inhibition, % (no concentration beside the values) | AID 2216, 2009;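 active = more than half of the replicate wells show a fall in the fluorescence ratio signal beyond about 16%, limit read from the data, passing the limit was not always enough; inconclusive = exactly half of the replicate wells pass the set limit; inactive = fewer than half of replicates pass the limit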;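 note: 0% = DMSO wells and 100% = Ran loaded with GDP instead of GTP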
Runt-SMMHC FRET – inhibitors of RUNX1 Runt–CBFb-SMMHC binding, primary screen, biochemical, FRET, Cerulean-Runt, Venus-CBFb-SMMHC, uHTS. inhibition, % at 20 µM. Cerulean-Runt/Venus-CBFb-SMMHC FRET ratio 530/480, 1 h. Runt-related transcription factor 1 (Homo sapiens) + Core-binding factor subunit beta …. AID 1434, 2008. actives 0.74% (n = 220,000);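 active = mean inhibition across duplicate retests at 20 µM reaching about 50%, limit read from the data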;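 note: 0% = DMSO wells and 100% = wells with excess untagged CBFb-SMMHC; inhibitors lower the FRET ratio by blocking Runt binding to CBFb-SMMHC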
LANA-H2B inh – blockers of LANA interaction with H2A/H2B – biochemical, FP readout, HTS, primary screen; AID 2629, 2010; cell-free LANA-H2A/H2B peptide, fluorescence polarization; actives 0.6% (n = 320,000); inhibition, % (test concentration not listed); in the data active = inhibition mostly above about 10%, no sharp cut-off; inactive = mostly below about 6.7%
* = called active by the depositor; ? = inconclusive; · = no result shown; + = active, no number.

SMILES	EBV gp42 inh	MEX-5 binding	Runt-CBFb FRET	RanGTP-Imp inh	Runt-SMMHC FRET	LANA-H2B inh
CC1CCc2[nH]c3ccc(C(=O)N(C)CC(=O)Nc4ccccc4Br)cc3c2C1 (configuration not stated)	·	2	·	10	·	0
Cc1cc[n+](-c2[nH]c(=O)sc2/C=N/NC([S-])=Nc2ccccc2)cc1C	64*	-6	10	-2	-15	·
CNC(=O)N(O)C1N(/N=C/c2cc(Br)ccc2O)C(=S)SC1(C)C (configuration not stated)	·	1	·	3	·	-1
Nc1c(C=C2C=CC(=O)C=C2)c(=O)nc2sc(CC(=O)N3CCCCC3)nn12	·	5	·	5	·	1
CCN(CC)CC(=O)Nc1cccc2c1C(=O)c1ccccc1C2=O	-15	1	-7	-8	-12	7
N=c1oc2cc(O)ccc2cc1C(=O)Nc1ccc(Br)cc1	·	1	·	167*	·	0
CCOc1ccc(C(=O)NC(=S)Nc2cc(C)ccn2)cc1[N+](=O)[O-]	·	-2	·	?	·	98*
CCc1ccc(NS(=O)(=O)c2c(C(=O)N3CCCCCC3)c(C)n(C)c2C)cc1	·	0	·	3	·	4
O=C(NCc1nnc2c(C(F)(F)F)cc(Cl)cn12)C1CCCC1	·	-2	·	3	·	8
COc1ccccc1N(CC(=O)N(C)Cc1ccccc1)S(=O)(=O)c1cccs1	·	·	·	·	·	+
CCC(=O)Nc1ccc2c(c1)nc1n2CCN(C2CCCCC2)C1	15	0	·	0	·	3
COc1ccc(CNC(=O)CN2C(=O)COc3ccc(S(=O)(=O)N4CCCC4)cc32)cc1	·	2	·	2	·	-2
C/C(=N/OC(=O)c1c(-c2c(Cl)cccc2Cl)noc1C)c1cnccn1	55*	2	0	5	0	2
CCOC(=O)c1c(NS(=O)(=O)c2cccc(OC)c2)sc2c1CCC2	-10	1	-15	-29	69*	-1
CCCn1nc(C(=O)Nc2nc3ccccc3[nH]2)c2ccccc2c1=O	-4	1	-5	0	3	0
Cc1ccc(S(=O)(=O)NCCC(=O)Oc2ccc3ccc(=O)oc3c2)cc1	-10	1	36	8	56*	7
Cc1c(/C(O)=C2/C(=O)C(=O)N(CCN3CCOCC3)C2c2ccccn2)cnn1-c1ccccc1 (configuration not stated)	6	-3	12	35*	18	5
Cc1ccc(C2(c3ccc(C)cc3)NC(=O)N(CC(N)=O)C2=O)cc1	·	-1	·	-4	·	0
O=C(N/C(=C\c1ccc(F)cc1)C(=O)N1CCOCC1)c1ccccc1	·	-2	·	4	·	-2
O=C(NC1CCCCC1)c1cc(-c2cccc(Cl)c2)on1	·	-1	·	-1	·	3
COc1cc(/C(C)=N/NC(=O)c2nnn(-c3nonc3N)c2-c2cccs2)ccc1O	·	-1	·	0	·	3
Cc1cccn2c(=O)c3cc(C#N)c(=NC(=O)c4cccs4)n(CC(C)C)c3nc12	-9	-19	39	151*	88*	-9
CCOC(=O)c1c(NC(=S)N2CCCCC2)sc2c1CCN(C(=O)OCC)C2	-12	1	-1	5	0	1
CC(=O)c1ccc2noc(-c3ccc(F)cc3)c2c1	95*	-15	-1	-3	-12	1
CCOC(=O)CNS(=O)(=O)c1ccc2c3c(cccc13)C(=O)N2CC	-2	4	0	21*	86*	8
SMILES	EBV gp42 inh	MEX-5 binding	Runt-CBFb FRET	RanGTP-Imp inh	Runt-SMMHC FRET	LANA-H2B inh
Cc1sc(N2CCN(S(=O)(=O)c3ccc4c(c3)NC(=O)CO4)CC2)nc1-c1ccccc1	·	2	·	-4	·	-4
O=C(O)CCCC(=O)NNc1nc(-c2ccccc2)c2cc(Cl)ccc2n1	·	-20	·	10	·	-5
CC(C)C(NC(=O)c1ccc(F)cc1)C(=O)NC1(C)CCS(=O)(=O)C1 (configuration not stated)	·	·	·	·	·	1
Cc1ccc(OCC(=O)N/N=C\c2ccc(O)c([N+](=O)[O-])c2)c([N+](=O)[O-])c1	-17	-1	0	2	-1	13*
COC(=O)c1c(NC(=O)C(=O)N2CCOCC2)sc2c1CCC2	·	-5	·	4	·	13*
Cc1cccc(OCCc2c(C)[nH]c(=S)[nH]c2=O)c1	-15	2	0	-2	4	-1
Cc1ccc(N(C)S(=O)(=O)c2ccc3c(c2)CC(C)N3C(=O)C2CC2)cc1 (configuration not stated)	·	4	·	51*	·	4
CN(CC(=O)N1CCCC1)S(=O)(=O)c1ccc2ccccc2c1	-14	0	1	2	3	17*
CCC(C)[C@H]1CNC(=S)N1CCc1cccc2ccccc12 (some centres not stated)	1	2	1	1	1	-1
COc1ccc(C2=CC3=C(Br)C(=O)C(C)(OC(=O)c4ccco4)C(=O)C3=CO2)cc1 (configuration not stated)	11	-48*	5	-1	-31	1
CC1C(=O)NN=C1C(=O)N/N=C/c1ccco1 (configuration not stated)	-1	-26*	0	5	0	-2
Cc1cccc2cc(C#N)c(NCCCNS(=O)(=O)c3ccc(Cl)cc3)nc12	-13	-9	31	47*	74*	2
CCOc1ccc(S(=O)(=O)Nc2cc(Sc3ncn[nH]3)c3oc(=O)sc3c2)cc1	-1	-34*	45	-2	-9	-3
CC(Sc1nc2ccccc2[nH]1)C(=O)Nc1ccccc1F (configuration not stated)	0	4	1	-1	-1	13*
NC(=S)n1[nH]c(-c2ccc([N+](=O)[O-])cc2)c(N=Nc2ccc(Cl)cc2)c1=O	92*	·	-4	·	-10	·
CCOC(=O)C1=NN(C(C)=O)C2C(=O)N(CC)C(=O)C12 (configuration not stated)	-12	2	0	3	2	5
CCOC(=O)c1sc2nc3c(SCCC(=O)O)cc(C(=O)c4cc(OC)ccc4O)cn3c(=O)c2c1C	79*	0	-4	1	-11	·
O=C(c1n[nH]c2ccccc12)N1CCOCC1	-7	-1	1	5	0	0

Screening data from PubChem.
